In experiment [1] the target is Voltage-gated inwardly rectifying potassium channel KCNH2 (Homo sapiens, UniProt Q12809). The experiment in a line: Inhibition of human ERG.
Experiment [2] concerns Staphylococcus aureus. The experiment in a line: Antibacterial activity against cystic fibrosis patient isolate Staphylococcus aureus assessed as reduction in bacterial growth by CLSI based broth microdilution method. It is filed as functional. On the technique in general: Dilution methods test growth across graded concentrations, often in twofold steps.
The test system of experiment [3] is Staphylococcus aureus. Briefly: Antibacterial activity against Staphylococcus aureus USA300 assessed as reduction in bacterial growth by CLSI based broth microdilution method. It is filed as functional.
In experiment [4] the test system is Staphylococcus aureus. Briefly: Antibacterial activity against Staphylococcus aureus ATCC 29213 assessed as reduction in bacterial growth by CLSI based broth microdilution method. The experiment is classed as functional.
The test system of experiment [5] is Staphylococcus aureus. Briefly: Antibacterial activity against Staphylococcus aureus 3527 assessed as reduction in bacterial growth by CLSI based broth microdilution method. It is filed as functional. In a few lines: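 Host is a multidrug-resistant MRSA clinical isolate (formerly 1095), the parent of an isogenic D83N gyrase mutant. MIC was read by CLSI broth microdilution and reported in µg/mL.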

For experiment [6], the system named is Staphylococcus aureus. Briefly: Antibacterial activity against Staphylococcus aureus harboring DNA gyrase D83N mutant assessed as reduction in bacterial growth by CLSI based broth microdilution method. The experiment is classed as functional. In short, it runs like this: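 MIC against an isogenic NBTI-resistant daughter strain carrying a D83N substitution in DNA gyrase, originally selected under NBTI pressure from multidrug-resistant MRSA isolate 3527. CLSI broth microdilution was used, with values in µg/mL.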

Experiment [7] in a line: Inhibition of Staphylococcus aureus topoisomerase IV using kDNA as substrate incubated for 30 mins by gel electrophoresis analysis.
Experiment [8] in a line: Inhibition of Staphylococcus aureus DNA gyrase using relaxed pBR322 DNA as substrate incubated for 30 mins by agarose gel electrophoresis method.
Experiment [9] has as its system Staphylococcus aureus. The experiment in a line: Selectivity index, fold shift in MIC between parent and mutant. The experiment is classed as functional. In a few lines:
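MICs by CLSI broth microdilution in µg/mL against multidrug-resistant MRSA isolate 3527 (formerly 1095) and its isogenic NBTI-resistant daughter strain carrying a gyrase D83N substitution. Value is the fold shift in MIC between parent and mutant.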

Experiment [10] relates to Staphylococcus aureus. Briefly: Selectivity index, ratio of IC50 for inhibition of Staphylococcus aureus topoisomerase IV to IC50 for inhibition of Staphylococcus aureus DNA gyrase. In short, it runs like this: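 Ratio of S. aureus TopoIV IC50 to S. aureus DNA gyrase IC50, both from gel-based assays. TopoIV read-out was inhibition of decatenation; gyrase read-out was inhibition of supercoiling.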

The subject of the next experiment is Enterococcus faecalis. Briefly: Antibacterial activity against Enterococcus faecalis ATCC 29212 assessed as reduction in bacterial growth by CLSI based broth microdilution method. It is filed as functional.
The subject of experiment [11] is Streptococcus pneumoniae. The experiment in a line: Antibacterial activity against penicillin-resistant Streptococcus pneumoniae LSI-4246 assessed as reduction in bacterial growth by CLSI based broth microdilution method. The experiment is classed as functional.
Experiment [12] deals with Streptococcus pneumoniae. The experiment in a line: Antibacterial activity against penicillin-susceptible Streptococcus pneumoniae LSI-4234 assessed as reduction in bacterial growth by CLSI based broth microdilution method. The experiment is classed as functional.
The test system of experiment [13] is Staphylococcus aureus. Briefly: Antibacterial activity against methicillin-resistant Staphylococcus aureus DRL-3161 assessed as reduction in bacterial growth by CLSI based broth microdilution method. It is filed as functional.
Experiment [14] concerns Enterococcus faecium. The experiment in a line: Antibacterial activity against Vancomycin-resistant Enterococcus faecium LSI-3340 assessed as reduction in bacterial growth by CLSI based broth microdilution method. It is filed as functional.
For experiment [15], the system named is Enterococcus faecium. The experiment in a line: Antibacterial activity against Vancomycin-susceptible Enterococcus faecium DRL-4193 assessed as reduction in bacterial growth by CLSI based broth microdilution method. It is filed as functional.
Another experiment concerns Streptococcus pyogenes. Briefly: Antibacterial activity against Streptococcus pyogenes LSI-1235 assessed as reduction in bacterial growth by CLSI based broth microdilution method. The experiment is classed as functional.

In brackets after ≈: the same amount, converted by molar mass. Some results are limits rather than exact numbers.

Results on 13 compounds are retold here after ChEMBL document CHEMBL4765317, “Novel bacterial topoisomerase inhibitors derived from isomannide” (Eur J Med Chem, 2020).

As a reminder, the IC50 is the concentration at which inhibition is half-maximal. One may read the MIC as the least concentration at which growth counts as inhibited.

Chain of Voltage-gated inwardly rectifying potassium channel KCNH2 (Q12809 whole entry): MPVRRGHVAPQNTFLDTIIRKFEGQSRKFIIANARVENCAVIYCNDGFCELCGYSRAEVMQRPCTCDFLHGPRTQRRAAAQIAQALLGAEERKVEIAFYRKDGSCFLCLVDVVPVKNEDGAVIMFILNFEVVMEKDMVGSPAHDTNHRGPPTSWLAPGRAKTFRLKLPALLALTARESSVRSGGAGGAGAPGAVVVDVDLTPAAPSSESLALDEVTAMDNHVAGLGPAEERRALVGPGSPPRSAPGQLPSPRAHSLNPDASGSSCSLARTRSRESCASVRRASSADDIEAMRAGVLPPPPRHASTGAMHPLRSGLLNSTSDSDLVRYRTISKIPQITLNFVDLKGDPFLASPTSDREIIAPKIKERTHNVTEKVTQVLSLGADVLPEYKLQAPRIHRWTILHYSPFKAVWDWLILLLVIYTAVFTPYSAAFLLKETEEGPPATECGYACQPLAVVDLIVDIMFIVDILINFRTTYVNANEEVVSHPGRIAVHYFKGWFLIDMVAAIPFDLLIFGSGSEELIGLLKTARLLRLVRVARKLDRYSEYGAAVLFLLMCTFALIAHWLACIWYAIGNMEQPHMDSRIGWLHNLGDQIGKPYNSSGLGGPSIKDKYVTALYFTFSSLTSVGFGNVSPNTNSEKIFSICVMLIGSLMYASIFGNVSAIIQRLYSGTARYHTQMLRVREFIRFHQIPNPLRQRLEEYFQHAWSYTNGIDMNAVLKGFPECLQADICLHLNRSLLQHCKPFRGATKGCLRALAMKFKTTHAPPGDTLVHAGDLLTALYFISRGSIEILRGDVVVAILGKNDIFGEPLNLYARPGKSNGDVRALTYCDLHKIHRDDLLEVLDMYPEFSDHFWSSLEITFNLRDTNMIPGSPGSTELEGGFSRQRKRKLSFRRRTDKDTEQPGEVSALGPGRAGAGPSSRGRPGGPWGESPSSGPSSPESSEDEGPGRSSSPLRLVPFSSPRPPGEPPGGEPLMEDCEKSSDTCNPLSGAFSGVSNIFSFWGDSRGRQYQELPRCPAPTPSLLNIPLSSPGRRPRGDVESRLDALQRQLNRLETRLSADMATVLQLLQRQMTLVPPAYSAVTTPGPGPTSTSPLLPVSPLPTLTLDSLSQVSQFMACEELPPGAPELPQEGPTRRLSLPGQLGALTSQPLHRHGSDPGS

Consider `COc1ccc2ncc(F)c(CC[C@]3(O)CC[C@H](NCc4ccc(Cl)c(Cl)c4)CC3)c2n1`, for which 3.8 µM corresponded to half-maximal inhibition in experiment [1] (IC50).

As to `COc1ccc2nccc(CC[C@@]3(O)CO[C@@H]4[C@@H](NCc5ccc6c(c5)OCCO6)CO[C@@H]43)c2c1`, the MIC in the experiment on Staphylococcus aureus [2], with Staphylococcus aureus [3] and in the experiment with Staphylococcus aureus [4] was 16 µg/mL (≈ 33.4 µM) throughout.

As for `COc1ccc2ncc(F)c(CC[C@]3(O)CC[C@@H](NCc4ccc5c(c4)OCCO5)CC3)c2n1`, the IC50 in [1] came out at 2.2 µM.

Turning to `COc1ccc2ncc(F)c(CC[C@@]3(O)CO[C@@H]4[C@@H](NCc5ccc(Cl)c(Cl)c5)CO[C@@H]43)c2n1`, the MIC was 0.5 µg/mL (≈ 0.984 µM) in the experiment on Staphylococcus aureus [2]; 0.25 µg/mL (≈ 0.492 µM) in the experiment with Staphylococcus aureus [5]; 4 µg/mL (≈ 7.87 µM) in the experiment on Staphylococcus aureus [6]; 0.5 µg/mL (≈ 0.984 µM) with Staphylococcus aureus [3]; ≤ 0.25 µg/mL in the experiment on Staphylococcus aureus [4]. The IC50 in experiment [7] (read-out: IC50) stood at 2.9 µM; in [8], 0.2 µM.

The compound `COc1ccc2ncc(F)c(CC[C@H]3OC[C@H](NCc4ccc(Cl)c(Cl)c4)CO3)c2n1` had an IC50 in experiment [1] of 7.9 µM.

As to `COc1ccc2ncc(F)c(CC[C@@]3(O)CO[C@@H]4[C@@H](NCc5ccc6c(c5)OCCO6)CO[C@@H]43)c2n1`, the MIC was 1 µg/mL (≈ 2.01 µM) with Staphylococcus aureus [2]; 1 µg/mL (≈ 2.01 µM) with Staphylococcus aureus [5]; 4 µg/mL (≈ 8.04 µM) in the experiment on Staphylococcus aureus [6]; 1 µg/mL (≈ 2.01 µM) in the experiment on Staphylococcus aureus [3]; 0.5 µg/mL (≈ 1 µM) in the experiment with Staphylococcus aureus [4]. For the same compound, the Ratio in the experiment on Staphylococcus aureus [9] was found to be 4. Further, the 50% inhibitory concentration (IC50) in experiment [7] (read-out: IC50) is 2.6 µM; in experiment [1], 20 µM; in [8] it was 0.2 µM. In addition, the Ratio IC50 in the experiment with Staphylococcus aureus [10] is 13.

Consider `COc1ccc2ncc(F)c(CC[C@@]3(O)CO[C@@H]4[C@@H](NCc5ccc(C)cc5)CO[C@@H]43)c2n1`, for which the MIC was 2 µg/mL (≈ 4.41 µM) in the experiment with Staphylococcus aureus [2]; 2 µg/mL (≈ 4.41 µM) in the experiment on Staphylococcus aureus [5]; 16 µg/mL (≈ 35.3 µM) with Staphylococcus aureus [6]; 2 µg/mL (≈ 4.41 µM) in the experiment with Staphylococcus aureus [3]; 1 µg/mL (≈ 2.21 µM) with Staphylococcus aureus [4]. Moreover, in the experiment on Staphylococcus aureus [9], the Ratio came to 8. The IC50 is 7.5 µM in experiment [7] (read-out: IC50) and 0.18 µM in experiment [8]. In addition, the Ratio IC50 in the experiment on Staphylococcus aureus [10] turned out to be 42.

With `COc1ccc2nccc(CC[C@@]3(O)CO[C@@H]4[C@@H](NCc5ccc(C)cc5)CO[C@@H]43)c2c1`, the MIC in the experiment with Staphylococcus aureus [2], in the experiment on Staphylococcus aureus [3] and with Staphylococcus aureus [4] was > 8 µg/mL throughout.

In turn, `COc1ccc2ncc(F)c(CC[C@]3(O)CC[C@H](NCc4ccc5c(c4)OCCO5)CC3)c2n1` showed an IC50 in [1] of 2.3 µM.

Consider `COc1ccc2ncc(F)c(CC[C@H]3OC[C@H](NCc4cc5c(cn4)OCCO5)CO3)c2n1`, for which, in experiment [1], 15 µM corresponded to half-maximal inhibition (IC50).

With `COc1ccc2ncc(F)c(CC[C@H]3OC[C@H](NCc4ccc5c(c4)OCCO5)CO3)c2n1`, the minimum inhibitory concentration (MIC) is 0.25 µg/mL (≈ 0.549 µM) in the experiment on Staphylococcus aureus [2]; ≤ 0.25 µg/mL with Staphylococcus aureus [5]; 4 µg/mL (≈ 8.78 µM) in the experiment on Staphylococcus aureus [6]; 0.5 µg/mL (≈ 1.1 µM) in the experiment with Enterococcus faecalis; ≤ 0.06 µg/mL with Streptococcus pneumoniae [11]; 0.25 µg/mL (≈ 0.549 µM) in the experiment with Streptococcus pneumoniae [12]. In addition, the minimum inhibitory concentration (MIC) with Staphylococcus aureus [13] was ≤ 0.06 µg/mL; in the experiment with Staphylococcus aureus [3], 0.125 µg/mL (≈ 0.274 µM); with Staphylococcus aureus [4] it was < 0.25 µg/mL; in the experiment with Enterococcus faecium [14] it was 0.12 µg/mL (≈ 0.263 µM); with Enterococcus faecium [15], 0.12 µg/mL (≈ 0.263 µM); in the experiment on Streptococcus pyogenes, ≤ 0.06 µg/mL. The Ratio in the experiment with Staphylococcus aureus [9] is > 16. Besides, the IC50 was determined as 1 µM in experiment [7] (read-out: IC50), 8 µM in experiment [1] and 0.03 µM in experiment [8]. The Ratio IC50 in the experiment on Staphylococcus aureus [10] turned out to be 33.

With `COc1ccc2ncc(F)c(CC[C@@]3(O)CO[C@@H]4[C@@H](NCc5ccc6c(n5)NC(=O)CO6)CO[C@@H]43)c2n1`, the MIC in the experiment on Staphylococcus aureus [2] amounted to 2 µg/mL (≈ 3.91 µM); in the experiment on Staphylococcus aureus [5], 1 µg/mL (≈ 1.95 µM); in the experiment with Staphylococcus aureus [6] it was 8 µg/mL (≈ 15.6 µM); in the experiment with Staphylococcus aureus [3] it was 1 µg/mL (≈ 1.95 µM); in the experiment on Staphylococcus aureus [4] it was 2 µg/mL (≈ 3.91 µM). The Ratio in the experiment on Staphylococcus aureus [9] is 8. Besides, the figures for the IC50 entry in [7], in experiment [1] and in experiment [8] were “Not Active”, 12 µM and 0.54 µM, respectively.

`COc1ccc2nccc(CC[C@@]3(O)CO[C@@H]4[C@@H](NCc5ccccc5)CO[C@@H]43)c2c1`: the minimum inhibitory concentration (MIC) with Staphylococcus aureus [2], with Staphylococcus aureus [3] and in the experiment on Staphylococcus aureus [4] was > 8 µg/mL in each case.
